The values that follow come from ChEMBL document CHEMBL1149888 (Bioorg Med Chem, 2008).

Data set [1] concerns the target Butyrylcholinesterase (Equus caballus, UniProt Q9N1N9). Put plainly: Inhibition of equine serum BuChE by Ellman's assay. In short, it runs like this:
(§1)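 Ellman photometric assay with electric eel AChE (type VI-S) or equine serum BChE (enzyme solution 2.5 U/mL) in phosphate buffer, pH 8.0. Enzyme and inhibitor stand together for 5 min, then DTNB is added. The reaction starts with acetylthiocholine (AChE) or butyrylthiocholine (BChE), and A412 is read 2.5 min later at 25 °C. At least five concentrations (highest 10^-4 M final) are run in triplicate. Percent activity versus the no-inhibitor reference is plotted against log concentration; each value is the mean of ≥3 independent runs.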
On the technique in general: DTNB colorimetry detects thiols as they appear.

The target in data set [2] is Acetylcholinesterase (Electrophorus electricus, UniProt O42275). The data set can be described thus: Inhibition of electric eel AChE type 6S by Ellman's assay.
The nature of data set [3]: Selectivity ratio of IC50 for electric eel AChE to IC50 for equine serum BuChE.
The nature of data set [4]: Cytotoxicity against mouse brain N11 cells from by MTT assay. Type of data set: cell-based. A digest of the protocol: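 N11 microglia (embryonic mouse brain, retrovirus-immortalized) were kept in DMEM with 10% heat-inactivated FCS and 2 mM glutamine. Cells were seeded at 5×10³/well and grown 24 h, then exposed 24 h to compound or solvent in phenol-red-free medium with 1% FCS.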
(In general: Formazan colour is commonly taken as a measure of viable cells.)

A short description of data set [5]: Antioxidant scavenging activity against AAPH-induced peroxyl radical assessed as trolox equivalent per uM of compound by ORAC-fluorescein assay. Type of data set: physicochemical. A digest of the protocol: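 Peroxyl radicals generated by AAPH (12 mM final) at 37 °C in 75 mM phosphate buffer pH 7.4. Sample (0.5–10 µM) was preincubated 15 min with fluorescein (300 nM final), then AAPH added. Fluorescence (ex 485/em 535 nm) read every 60 s for 90 min. Net AUC vs blank was calibrated against Trolox (1–8 µM final). Each run fourfold, at least four independent runs.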

Data set [6] concerns the target Acetylcholinesterase (Electrophorus electricus) (UniProt O42275). Put plainly: Inhibition of electric eel AChE at 10 uM by Ellman's assay. A digest of the protocol:
as §1

Chain of Acetylcholinesterase (O42275 whole entry): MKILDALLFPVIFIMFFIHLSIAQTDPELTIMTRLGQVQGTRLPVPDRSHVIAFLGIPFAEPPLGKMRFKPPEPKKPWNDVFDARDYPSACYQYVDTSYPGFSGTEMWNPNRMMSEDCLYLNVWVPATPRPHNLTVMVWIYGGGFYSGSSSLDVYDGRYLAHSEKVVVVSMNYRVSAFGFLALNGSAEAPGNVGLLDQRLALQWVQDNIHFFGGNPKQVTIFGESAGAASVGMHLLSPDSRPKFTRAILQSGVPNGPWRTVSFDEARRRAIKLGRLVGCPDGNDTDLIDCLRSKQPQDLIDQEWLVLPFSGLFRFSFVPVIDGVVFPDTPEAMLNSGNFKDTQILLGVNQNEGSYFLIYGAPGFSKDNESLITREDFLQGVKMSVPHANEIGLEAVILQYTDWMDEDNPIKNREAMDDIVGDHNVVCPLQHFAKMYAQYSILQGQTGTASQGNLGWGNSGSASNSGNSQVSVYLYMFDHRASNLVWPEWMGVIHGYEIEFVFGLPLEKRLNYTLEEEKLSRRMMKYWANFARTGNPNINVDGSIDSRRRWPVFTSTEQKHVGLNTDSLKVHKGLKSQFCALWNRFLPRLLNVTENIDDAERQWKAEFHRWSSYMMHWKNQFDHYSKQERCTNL
Chain of Butyrylcholinesterase (Q9N1N9 whole entry): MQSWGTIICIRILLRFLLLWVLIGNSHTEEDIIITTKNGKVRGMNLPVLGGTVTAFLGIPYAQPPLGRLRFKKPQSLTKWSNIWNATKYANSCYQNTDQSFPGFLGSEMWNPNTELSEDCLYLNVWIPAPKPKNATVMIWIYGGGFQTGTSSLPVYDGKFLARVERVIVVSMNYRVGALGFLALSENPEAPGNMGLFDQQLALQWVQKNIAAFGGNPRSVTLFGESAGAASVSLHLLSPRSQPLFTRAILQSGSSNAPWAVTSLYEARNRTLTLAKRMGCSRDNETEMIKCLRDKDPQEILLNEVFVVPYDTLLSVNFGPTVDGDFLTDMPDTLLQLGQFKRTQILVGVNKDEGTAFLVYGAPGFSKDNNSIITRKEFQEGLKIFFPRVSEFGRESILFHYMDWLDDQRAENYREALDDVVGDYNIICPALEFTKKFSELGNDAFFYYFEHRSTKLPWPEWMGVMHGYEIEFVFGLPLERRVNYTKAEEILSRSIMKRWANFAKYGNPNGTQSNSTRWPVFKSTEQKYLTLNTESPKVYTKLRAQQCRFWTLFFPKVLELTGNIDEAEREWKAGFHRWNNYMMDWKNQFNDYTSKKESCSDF
Chain of Acetylcholinesterase (Electrophorus electricus) (O42275 24-633 limits assumed): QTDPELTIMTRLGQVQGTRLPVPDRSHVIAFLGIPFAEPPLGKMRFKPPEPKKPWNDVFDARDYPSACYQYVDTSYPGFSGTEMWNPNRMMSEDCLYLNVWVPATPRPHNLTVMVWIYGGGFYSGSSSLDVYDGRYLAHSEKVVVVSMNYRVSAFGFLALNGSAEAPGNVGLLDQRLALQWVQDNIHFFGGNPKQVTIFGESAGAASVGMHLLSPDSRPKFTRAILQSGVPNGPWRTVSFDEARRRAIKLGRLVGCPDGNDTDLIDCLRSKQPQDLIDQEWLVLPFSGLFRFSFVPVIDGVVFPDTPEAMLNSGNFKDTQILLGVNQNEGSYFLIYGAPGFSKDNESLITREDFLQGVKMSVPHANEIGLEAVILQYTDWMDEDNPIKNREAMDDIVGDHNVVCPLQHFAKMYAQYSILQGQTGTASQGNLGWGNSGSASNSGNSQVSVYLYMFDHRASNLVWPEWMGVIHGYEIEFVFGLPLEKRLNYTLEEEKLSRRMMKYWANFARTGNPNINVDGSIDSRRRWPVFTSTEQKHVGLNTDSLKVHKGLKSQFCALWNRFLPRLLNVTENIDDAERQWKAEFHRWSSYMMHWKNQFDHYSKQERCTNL

In the case of `Clc1ccc2/c(=N/CCCCCCCC/N=c3/c4ccc(Cl)cc4nc4n3CCC4)n3c(nc2c1)CCC3`, the figures for the IC50 in data set [1] and in data set [2] were 0.045 µM and 0.05 µM, respectively.

Regarding `NCCC/N=c1/c2ccc(Cl)cc2nc2n1CCC2`, the Ratio IC50 in data set [3] is 1.9. The IC50 came out at 10.2 µM in data set [1] and 19 µM in data set [2].

In the case of `O=C(CCCCC1CCSS1)NCCCC/N=c1/c2ccc(Cl)cc2nc2n1CCC2` (stereo unspecified), in data set [3], the Ratio IC50 came to 27.1. For the same compound, the IC50 in data set [1] came to 0.17 µM; in data set [2] it was 4.58 µM.

`NCCCCC/N=c1/c2ccc(Cl)cc2nc2n1CCC2`: the Ratio IC50 in data set [3] is 0.9. The IC50 came to 0.19 µM in data set [1] and 0.17 µM in data set [2].

`O=C(CCCCC1CCSS1)NCCC/N=c1/c2ccc(Cl)cc2nc2n1CCC2` (stereo unspecified): in data set [3], the Ratio IC50 was 1.1. For the same compound, the IC50 in data set [1] is 2.58 µM; in data set [4], 7.51 µM; in data set [2], 2.84 µM. In addition, the Activity in data set [5] was found to be 0.8.

Take `NCCCCCCCC/N=c1/c2ccccc2nc2n1CCCCCC2`: the Ratio IC50 in data set [3] turned out to be 73.9. The IC50 in data set [1] came out at 0.046 µM; in data set [4], 3.74 µM; in data set [2], 3.4 µM. Further, the Activity in data set [5] stood at 0.1.

In the case of `O=C(CCCCC1CCSS1)NCCCCCCCC/N=c1/c2ccc(Cl)cc2nc2n1CCC2` (stereo unspecified), the Ratio IC50 in data set [3] is 82. Also, the results for the IC50 in data set [1], in data set [4] and in data set [2] were 0.0057 µM, 10.2 µM and 0.468 µM, respectively. The Activity in data set [5] was 0.5.

As to `NCCCCCC/N=c1/c2ccc(Cl)cc2nc2n1CCC2`, in data set [3], the Ratio IC50 was 3.9. In addition, the results for the IC50 in data set [1], in data set [4] and in data set [2] were 0.38 µM, 6.01 µM and 1.49 µM, respectively. Moreover, the Activity in data set [5] is given as 0.2.

On to `c1ccc(C/N=c2/c3ccccc3nc3n2CCCCCCC3)cc1`, for which the IC50 was 1.1 µM in data set [1] and > 500 µM in data set [2].

Consider `O=C(CCCCC1CCSS1)NCCCCCC/N=c1/c2ccc(Cl)cc2nc2n1CCC2` (stereo unspecified), for which the Ratio IC50 in data set [3] came out at 28.8. Moreover, the values for the IC50 in data set [1] and in data set [2] were 0.026 µM and 0.74 µM, respectively.

With `CCCC/N=c1/c2ccc(Cl)cc2nc2n1CCC2`, in data set [3], the Ratio IC50 came out at 1.7.

Regarding `O=C(CCCCC1CCSS1)NCCCCCCCC/N=c1/c2ccccc2nc2n1CCCCCC2` (stereo unspecified), the Ratio IC50 in data set [3] was > 5000. Also, the IC50 was 0.023 µM in data set [1] and 6.54 µM in data set [4]. For the same compound, the inhibition in data set [6] is < 10%. For the same compound, in data set [5], the Activity came to 0.4.

As to `O=C(CCCCC1CCSS1)NCCCCCCC/N=c1/c2ccc(Cl)cc2nc2n1CCC2` (stereo unspecified), the Ratio IC50 in data set [3] is 134. Further, the IC50 in data set [1] was 0.014 µM; in data set [2] it was 1.94 µM.

Take `O=C(O)CCCCC1CCSS1` (stereo not drawn) [LIPOIC ACID, ALPHA]: the Activity in data set [5] is 0.6.

Consider `NCCCC/N=c1/c2ccc(Cl)cc2nc2n1CCC2`, for which the Ratio IC50 in data set [3] turned out to be 0.7. The figures for the IC50 in data set [1] and in data set [2] were 0.72 µM and 0.48 µM, respectively.

In the case of `N=c1c2ccccc2nc2n1CCC2`, in data set [3], the Ratio IC50 came to 1.8.

With `NCCCCCCC/N=c1/c2ccc(Cl)cc2nc2n1CCC2`, in data set [3], the Ratio IC50 came to 5.7. The IC50 in data set [1] was determined as 0.71 µM; in data set [2], 4.06 µM.

Consider `O=C(CCCCC1CCSS1)NCCCCC/N=c1/c2ccc(Cl)cc2nc2n1CCC2` (stereo unspecified), for which the Ratio IC50 in data set [3] amounted to 83. The IC50 in data set [1] is 0.053 µM; in data set [2] it was 4.38 µM.

In the case of `NCCCCCCCC/N=c1/c2ccc(Cl)cc2nc2n1CCC2`, the Ratio IC50 in data set [3] is 10.7. Moreover, the results for the IC50 in data set [1], in data set [4] and in data set [2] were 0.012 µM, 6.27 µM and 0.13 µM, respectively. For the same compound, the Activity in data set [5] is recorded as 0.1.

Usually IC50 stands for the midpoint of a concentration-inhibition curve. High values mean weaker potency, low ones greater potency. As a reminder, the inhibition is the percentage by which the read-out fell short of the control. Low values mean little suppression, high ones strong suppression.
